Test results published in ChEMBL document CHEMBL1649378, “Synthesis and biological evaluation of new derivatives of 2-substituted 4-hydroxybutanamides as GABA uptake inhibitors” (Eur J Med Chem, 2011).

Legend:
[1] = target: Sodium- and chloride-dependent GABA transporter 1 (Mus musculus) (UniProt P31648); test: Inhibition of [3H]GABA uptake at GAT1 expressed in HEK cells; set-up: inhibition: concentration or dose not given beside the values; details: HEK293; for inhibition: concentration not given here
[2] = target: Sodium- and chloride-dependent GABA transporter 1 (Mus musculus) (UniProt P31648); test: Inhibition of NO711 binding to mouse GAT1 by MS-binding assay; set-up: inhibition: concentration or dose not given beside the values; details: for inhibition: concentration not given here
In short: (§1)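 Binding assay on murine GAT1 with unlabelled NO711 as marker, quantified by LC-MS/MS on a triple quadrupole instrument. Compounds were first screened at 100 μM. Those cutting NO711 binding by at least 50% were rated active and then given pKi values.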

[3] = system: Sodium- and chloride-dependent GABA transporter 2 (Mus musculus); test: Inhibition of [3H]GABA uptake at GAT2 expressed in HEK cells; set-up: inhibition: concentration or dose not given beside the values; details: HEK293; for inhibition: concentration not given here
[4] = target: Sodium- and chloride-dependent GABA transporter 1 (Mus musculus) (UniProt P31648); test: Remaining NO711 binding to mouse GAT1 by MS-binding assay
[5] = system: Sodium- and chloride-dependent GABA transporter 3 (Mus musculus); test: Inhibition of [3H]GABA uptake at GAT3 expressed in HEK cells at 100 uM; details: HEK293
[6] = system: Sodium- and chloride-dependent GABA transporter 2 (Mus musculus); test: Inhibition of [3H]GABA uptake at GAT2 expressed in HEK cells at 100 uM; details: HEK293
[7] = target: Sodium- and chloride-dependent GABA transporter 1 (Mus musculus) (UniProt P31648); test: Inhibition of NO711 binding to mouse GAT1 at 100 uM by MS-binding assay
In short: as §1

[8] = system: HEK293; test: Inhibition of [3H]GABA uptake at GAT4 expressed in HEK cells at 100 uM; assay type: cell-based
In short: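 [³H]GABA uptake measured in HEK cells stably transfected with the individual murine GABA transporter subtypes GAT1–GAT4. Compounds were first screened at 100 μM, and results are given as % remaining GABA uptake (means). Those cutting uptake by at least 50% were rated active and then given pIC50 values.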

[9] = target: Sodium- and chloride-dependent GABA transporter 1 (Mus musculus) (UniProt P31648); test: Inhibition of [3H]GABA uptake at GAT1 expressed in HEK cells at 100 uM; details: HEK293

Compound	inhibition [1]	inhibition [3]	remaining binding [4]	pIC50 [1]	pIC50 [3]	other results
O=C(NCc1ccccc1)C(CCO)N1CCC(Cc2ccccc2)CC1 (racemic)	75%	49%				inhibition [2]: 86%
NC(=O)C(CCO)N1CCN(C(c2ccccc2)c2ccccc2)CC1 (racemic)			98%			inhibition [5]: 83%
O=C(NCCc1ccccc1)C(CCO)N1CCN(C(c2ccccc2)c2ccccc2)CC1 (racemic)						inhibition [6]: 93%; inhibition [5]: 80%
O=C(NCc1ccccc1F)C(CCO)N1CCN(C(c2ccccc2)c2ccccc2)CC1 (racemic)				4.48	4.33	inhibition [7]: 55%
O=C(NCc1ccccc1)C(CCO)N1CCN(C(c2ccccc2)c2ccccc2)CC1 (racemic)				4.66	4.47	pKi [2]: 4.96; inhibition [8]: 54%; inhibition [5]: 46%
Cc1ccc(CNC(=O)C(CCO)N2CCN(C(c3ccccc3)c3ccccc3)CC2)cc1 (racemic)			61%			
COc1ccc(CNC(=O)C(CCO)N2CCN(C(c3ccccc3)c3ccccc3)CC2)cc1 (racemic)						inhibition [6]: 78%; inhibition [5]: 61%
O=C(NCc1ccccc1)C(CCO)N1CCOCC1 (racemic)	113%	98%				inhibition [2]: 95%
O=C(NCc1ccccc1Cl)C(CCO)N1CCN(C(c2ccccc2)c2ccccc2)CC1 (racemic)						inhibition [6]: 72%; inhibition [9]: 83%; inhibition [5]: 73%
O=C(NCc1ccccc1)C(CCO)N1CCNCC1 (racemic)	63%	98%				inhibition [2]: 76%
O=C(NCc1ccc(Cl)cc1)C(CCO)N1CCNCC1 (racemic)	79%	98%				
NC(=O)C(CCO)N1CCNCC1 (racemic)	84%	110%				

The next lines start with results.

inhibition [1]	inhibition [3]	remaining binding [4]	pIC50 [1]	pIC50 [3]	Compound	other results
		63%	4.19	4.33	O=C(NCc1ccccc1)C(CCO)N1CCN(C(c2ccc(F)cc2)c2ccc(F)cc2)CC1 (racemic)	
			4.84		O=C(NCc1ccc(F)cc1)C(CCO)N1CCN(C(c2ccccc2)c2ccccc2)CC1 (racemic)	inhibition [6]: 52%; pKi [2]: 4.82
		92%	4.23	4.44	Cc1ccc(CNC(=O)C(CCO)N2CCN(C(c3ccc(F)cc3)c3ccc(F)cc3)CC2)cc1 (racemic)	
69%				4.43	O=C(NCCc1ccccc1)C(CCO)N1CCN(C(c2ccc(F)cc2)c2ccc(F)cc2)CC1 (racemic)	inhibition [2]: 98%
		102%	4.14	4.35	O=C(NCc1ccc(Cl)cc1)C(CCO)N1CCN(C(c2ccc(F)cc2)c2ccc(F)cc2)CC1 (racemic)	
93%	65%				COc1ccc(CNC(=O)C(CCO)N2CCN(C(c3ccc(F)cc3)c3ccc(F)cc3)CC2)cc1 (racemic)	inhibition [2]: 101%
			4.88	4.56	O=C(NCc1ccc(Cl)cc1)C(CCO)N1CCN(C(c2ccccc2)c2ccccc2)CC1 (racemic)	pKi [2]: 4.33
		75%	4.03	4.13	O=C(NCc1ccc(F)cc1)C(CCO)N1CCN(C(c2ccc(F)cc2)c2ccc(F)cc2)CC1 (racemic)	
		93%	4.2	4.17	O=C(NCc1ccccc1Cl)C(CCO)N1CCN(C(c2ccc(F)cc2)c2ccc(F)cc2)CC1 (racemic)	
97%	65%	92%			O=C(NCc1ccccc1F)C(CCO)N1CCN(C(c2ccc(F)cc2)c2ccc(F)cc2)CC1 (racemic)	
66%	84%				NC(=O)C(CCO)N1CCN(C(c2ccc(F)cc2)c2ccc(F)cc2)CC1 (racemic)	inhibition [2]: 106%
